{"source": "paper PMC5812400", "about": "(ESMO Open, 2018)", "system": "adult patients with advanced non-haematological malignancies", "assay": "Safety and tolerability", "type": "in vivo, human", "procedure,_shortened": "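Patients on milled oral capsules, fasted, in 28-day cycles. AEs and SAEs recorded from first dose through 30 days after last dose. Graded by NCI CTCAE v4.03 and coded to MedDRA v19.0. Relatedness to study drug judged by investigator.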", "note": "Entries after “also recorded” stand apart in the source; their conditions may differ."}
{"smiles": "CC(C)n1nc(-c2ccc3oc(N)nc3c2)c2c(N)ncnc21", "note": "[TAK-228, Sapanisertib]", "values": [{"measurement": "Drug-related AE: Dry mouth", "setting": "QW 20 mg (n=7)", "value": "0 n (%)"}, {"measurement": "Drug-related AE: Fatigue", "setting": "QW 20 mg (n=7)", "value": "3 (43) n (%)"}, {"measurement": "Drug-related AE: Hyperglycaemia", "setting": "QW 20 mg (n=7)", "value": "0 n (%)"}, {"measurement": "Drug-related AE: Nausea", "setting": "QW 20 mg (n=7)", "value": "4 (57) n (%)"}, {"measurement": "Drug-related AE: Pruritus", "setting": "QW 20 mg (n=7)", "value": "0 n (%)"}, {"measurement": "Drug-related AE: Rash (maculopapular)", "setting": "QW 20 mg (n=7)", "value": "0 n (%)"}, {"measurement": "Drug-related AE: Stomatitis", "setting": "QW 20 mg (n=7)", "value": "0 n (%)"}, {"measurement": "Drug-related AE: Vomiting", "setting": "QW 20 mg (n=7)", "value": "2 (29) n (%)"}, {"measurement": "Drug-related SAE", "setting": "QW 20 mg (n=7)", "value": "0 n (%)"}, {"measurement": "Drug-related grade ≥3 AE", "setting": "QW 20 mg (n=7)", "value": "2 (29) n (%)"}, {"measurement": "Grade ≥3 AE", "setting": "QW 20 mg (n=7)", "value": "5 (71) n (%)"}, {"measurement": "Grade ≥3 AE: Abdominal pain", "setting": "QW 20 mg (n=7)", "value": "1 (14) n (%)"}, {"measurement": "Grade ≥3 AE: Anaemia", "setting": "QW 20 mg (n=7)", "value": "1 (14) n (%)"}, {"measurement": "Grade ≥3 AE: Diarrhoea", "setting": "QW 20 mg (n=7)", "value": "1 (14) n (%)"}, {"measurement": "Grade ≥3 AE: Hypercalcaemia", "setting": "QW 20 mg (n=7)", "value": "0 n (%)"}, {"measurement": "Grade ≥3 AE: Hyperglycaemia", "setting": "QW 20 mg (n=7)", "value": "0 n (%)"}, {"measurement": "Grade ≥3 AE: Hypophosphataemia", "setting": "QW 20 mg (n=7)", "value": "0 n (%)"}, {"measurement": "Grade ≥3 AE: Hypotension", "setting": "QW 20 mg (n=7)", "value": "2 (29) n (%)"}, {"measurement": "Grade ≥3 AE: Nausea", "setting": "QW 20 mg (n=7)", "value": "1 (14) n (%)"}, {"measurement": "Grade ≥3 AE: Vomiting", "setting": "QW 20 mg (n=7)", "value": "1 (14) n (%)"}, {"measurement": "On-study deaths", "setting": "QW 20 mg (n=7)", "value": "0 n (%)"}, {"measurement": "SAE", "setting": "QW 20 mg (n=7)", "value": "4 (57) n (%)"}, {"measurement": "AE resulting in TAK-228 discontinuation", "setting": "QW 30 mg (n=13)", "value": "3 (23) n (%)"}, {"measurement": "Drug-related AE", "setting": "QW 30 mg (n=13)", "value": "11 (85) n (%)"}, {"measurement": "Drug-related AE: Asthaenia", "setting": "QW 30 mg (n=13)", "value": "0 n (%)"}, {"measurement": "Drug-related AE: Decreased appetite", "setting": "QW 30 mg (n=13)", "value": "2 (15) n (%)"}, {"measurement": "Drug-related AE: Dehydration", "setting": "QW 30 mg (n=13)", "value": "0 n (%)"}, {"measurement": "Drug-related AE: Diarrhoea", "setting": "QW 30 mg (n=13)", "value": "2 (15) n (%)"}, {"measurement": "Drug-related AE: Dry mouth", "setting": "QW 30 mg (n=13)", "value": "1 (8) n (%)"}, {"measurement": "Drug-related AE: Fatigue", "setting": "QW 30 mg (n=13)", "value": "6 (46) n (%)"}, {"measurement": "Drug-related AE: Hyperglycaemia", "setting": "QW 30 mg (n=13)", "value": "3 (23) n (%)"}, {"measurement": "Drug-related AE: Nausea", "setting": "QW 30 mg (n=13)", "value": "5 (39) n (%)"}, {"measurement": "Drug-related AE: Pruritus", "setting": "QW 30 mg (n=13)", "value": "1 (8) n (%)"}, {"measurement": "Drug-related AE: Rash (maculopapular)", "setting": "QW 30 mg (n=13)", "value": "2 (15) n (%)"}, {"measurement": "Drug-related AE: Stomatitis", "setting": "QW 30 mg (n=13)", "value": "2 (15) n (%)"}, {"measurement": "Drug-related AE: Vomiting", "setting": "QW 30 mg (n=13)", "value": "7 (54) n (%)"}, {"measurement": "Drug-related SAE", "setting": "QW 30 mg (n=13)", "value": "2 (15) n (%)"}, {"measurement": "Drug-related grade ≥3 AE", "setting": "QW 30 mg (n=13)", "value": "4 (31) n (%)"}, {"measurement": "Grade ≥3 AE", "setting": "QW 30 mg (n=13)", "value": "7 (54) n (%)"}, {"measurement": "Grade ≥3 AE: Abdominal pain", "setting": "QW 30 mg (n=13)", "value": "1 (8) n (%)"}, {"measurement": "Grade ≥3 AE: Anaemia", "setting": "QW 30 mg (n=13)", "value": "1 (8) n (%)"}, {"measurement": "Grade ≥3 AE: Hypercalcaemia", "setting": "QW 30 mg (n=13)", "value": "2 (15) n (%)"}, {"measurement": "Grade ≥3 AE: Hyperglycaemia", "setting": "QW 30 mg (n=13)", "value": "3 (23) n (%)"}, {"measurement": "Grade ≥3 AE: Hypophosphataemia", "setting": "QW 30 mg (n=13)", "value": "1 (8) n (%)"}, {"measurement": "Grade ≥3 AE: Hypotension", "setting": "QW 30 mg (n=13)", "value": "0 n (%)"}, {"measurement": "Grade ≥3 AE: Nausea", "setting": "QW 30 mg (n=13)", "value": "1 (8) n (%)"}, {"measurement": "Grade ≥3 AE: Vomiting", "setting": "QW 30 mg (n=13)", "value": "1 (8) n (%)"}, {"measurement": "On-study deaths", "setting": "QW 30 mg (n=13)", "value": "1 (8) n (%)"}, {"measurement": "SAE", "setting": "QW 30 mg (n=13)", "value": "6 (46) n (%)"}, {"measurement": "AE resulting in TAK-228 discontinuation", "setting": "QW Total (n=20)", "value": "3 (15) n (%)"}, {"measurement": "Drug-related AE", "setting": "QW Total (n=20)", "value": "16 (80) n (%)"}, {"measurement": "Drug-related AE: Asthaenia", "setting": "QW Total (n=20)", "value": "1 (5) n (%)"}, {"measurement": "Drug-related AE: Decreased appetite", "setting": "QW Total (n=20)", "value": "3 (15) n (%)"}, {"measurement": "Drug-related AE: Dehydration", "setting": "QW Total (n=20)", "value": "1 (5) n (%)"}, {"measurement": "Drug-related AE: Diarrhoea", "setting": "QW Total (n=20)", "value": "6 (30) n (%)"}, {"measurement": "Drug-related AE: Dry mouth", "setting": "QW Total (n=20)", "value": "1 (5) n (%)"}, {"measurement": "Drug-related AE: Fatigue", "setting": "QW Total (n=20)", "value": "9 (45) n (%)"}, {"measurement": "Drug-related AE: Hyperglycaemia", "setting": "QW Total (n=20)", "value": "3 (15) n (%)"}, {"measurement": "Drug-related AE: Nausea", "setting": "QW Total (n=20)", "value": "9 (45) n (%)"}, {"measurement": "Drug-related AE: Pruritus", "setting": "QW Total (n=20)", "value": "1 (5) n (%)"}, {"measurement": "Drug-related AE: Rash (maculopapular)", "setting": "QW Total (n=20)", "value": "2 (10) n (%)"}, {"measurement": "Drug-related AE: Stomatitis", "setting": "QW Total (n=20)", "value": "2 (10) n (%)"}, {"measurement": "Drug-related AE: Vomiting", "setting": "QW Total (n=20)", "value": "9 (45) n (%)"}, {"measurement": "Drug-related SAE", "setting": "QW Total (n=20)", "value": "2 (10) n (%)"}, {"measurement": "Drug-related grade ≥3 AE", "setting": "QW Total (n=20)", "value": "6 (30) n (%)"}, {"measurement": "Grade ≥3 AE", "setting": "QW Total (n=20)", "value": "12 (60) n (%)"}, {"measurement": "Grade ≥3 AE: Abdominal pain", "setting": "QW Total (n=20)", "value": "2 (10) n (%)"}, {"measurement": "Grade ≥3 AE: Anaemia", "setting": "QW Total (n=20)", "value": "2 (10) n (%)"}, {"measurement": "Grade ≥3 AE: Diarrhoea", "setting": "QW Total (n=20)", "value": "1 (5) n (%)"}, {"measurement": "Grade ≥3 AE: Hypercalcaemia", "setting": "QW Total (n=20)", "value": "2 (10) n (%)"}, {"measurement": "Grade ≥3 AE: Hyperglycaemia", "setting": "QW Total (n=20)", "value": "3 (15) n (%)"}, {"measurement": "Grade ≥3 AE: Hypophosphataemia", "setting": "QW Total (n=20)", "value": "1 (5) n (%)"}, {"measurement": "Grade ≥3 AE: Hypotension", "setting": "QW Total (n=20)", "value": "2 (10) n (%)"}, {"measurement": "Grade ≥3 AE: Nausea", "setting": "QW Total (n=20)", "value": "2 (10) n (%)"}, {"measurement": "Grade ≥3 AE: Vomiting", "setting": "QW Total (n=20)", "value": "2 (10) n (%)"}, {"measurement": "On-study deaths", "setting": "QW Total (n=20)", "value": "1 (5) n (%)"}, {"measurement": "SAE", "setting": "QW Total (n=20)", "value": "10 (50) n (%)"}, {"measurement": "Asthaenic conditions, patients", "setting": "QW arm", "value": 60, "unit": "%"}, {"measurement": "Drug-related AE of any grade: diarrhoea", "setting": "QW arm", "value": 30, "unit": "%"}, {"measurement": "Drug-related AE of any grade: fatigue", "setting": "QW arm", "value": 45, "unit": "%"}, {"measurement": "Drug-related AE of any grade: nausea", "setting": "QW arm", "value": 45, "unit": "%"}, {"measurement": "Drug-related AE of any grade: vomiting", "setting": "QW arm", "value": 45, "unit": "%"}, {"measurement": "Grade ≥3 AE: Abdominal pain", "setting": "QW arm", "value": 10, "unit": "%"}, {"measurement": "Grade ≥3 AE: Anaemia", "setting": "QW arm", "value": 10, "unit": "%"}, {"measurement": "Grade ≥3 AE: Hypercalcaemia", "setting": "QW arm", "value": 10, "unit": "%"}, {"measurement": "Grade ≥3 AE: Hyperglycaemia", "setting": "QW arm", "value": 15, "unit": "%"}, {"measurement": "Grade ≥3 AE: Hypotension", "setting": "QW arm", "value": 10, "unit": "%"}, {"measurement": "Grade ≥3 AE: Nausea", "setting": "QW arm", "value": 10, "unit": "%"}, {"measurement": "Grade ≥3 AE: Vomiting", "setting": "QW arm", "value": 10, "unit": "%"}, {"measurement": "SAEs, patients", "setting": "QW arm", "value": 50, "unit": "%"}, {"measurement": "Patients experiencing AEs", "setting": "TAK-228 QD arm", "value": 100, "unit": "%"}, {"measurement": "Patients with drug-related AEs", "setting": "TAK-228 QD arm", "value": 94, "unit": "%"}, {"measurement": "Patients experiencing AEs", "setting": "TAK-228 QW arm", "value": 95, "unit": "%"}, {"measurement": "Patients with drug-related AEs", "setting": "TAK-228 QW arm", "value": 80, "unit": "%"}, {"measurement": "AEs of interest (hyperglycaemia, rash, renal insufficiency, mucosal inflammation and asthaenic conditions), patients", "setting": "all treatment arms", "value": "≥ 10", "unit": "%"}, {"measurement": "Most commonly reported drug-related AEs (fatigue, diarrhoea and nausea), patients", "setting": "treatment period, across all treatment arms", "value": "≥ 25", "unit": "%"}, {"measurement": "On-study deaths and relatedness to study drugs", "setting": "whole study, all arms", "value": "Three on-study deaths occurred, all considered unrelated to study drugs; also recorded: Three deaths occurred during the study, one in each treatment arm; none were considered related to study drugs"}]}
